# Reference: paper PMC2692962 (Journal of molecular biology, 2009)
# Legend:
# [1] = target: T1, NS3h_1b(con1) HCV helicase (Hepatitis C virus genotype 1b, UniProt Q9WMX2); assay: Molecular beacon based helicase assay; assay type: biochemical; conditions: for ability of divalent metal to support DNA unwinding: metal replacing Mg^2+; for unwinding rate, % of that seen with ATP: 0.5 mM NTP analog, 2 mM MgCl2, initial rates; for DNA unwinding rate, times faster than ATP: 0.5 mM NTP, 2 mM MgCl2, 25 nM NS3h, 22 °C; for Vmax, Michaelis-Menten / Km: data at or below 1 mM NTP; for Vmax, substrate inhibition model: global fit to equation (2); for Km: read-out: Km, Michaelis-Menten
# T1 sequence (Q9WMX2 1192-1657): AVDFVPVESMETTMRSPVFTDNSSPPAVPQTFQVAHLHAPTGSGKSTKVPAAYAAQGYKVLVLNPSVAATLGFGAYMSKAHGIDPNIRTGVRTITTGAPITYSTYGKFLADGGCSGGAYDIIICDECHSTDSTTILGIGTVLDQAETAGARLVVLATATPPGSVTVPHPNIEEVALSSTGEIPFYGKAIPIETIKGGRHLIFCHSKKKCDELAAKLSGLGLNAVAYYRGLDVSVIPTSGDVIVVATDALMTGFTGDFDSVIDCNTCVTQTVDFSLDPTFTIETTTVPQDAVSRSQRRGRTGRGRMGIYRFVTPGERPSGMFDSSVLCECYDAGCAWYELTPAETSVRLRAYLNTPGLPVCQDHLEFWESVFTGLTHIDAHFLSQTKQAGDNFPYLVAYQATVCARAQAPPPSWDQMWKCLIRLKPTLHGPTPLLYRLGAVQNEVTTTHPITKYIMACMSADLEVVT
# [2] = target: T1, NS3h_1b(con1) HCV helicase; assay: ATP hydrolysis assay; assay type: biochemical; conditions: for ATP hydrolysis in the absence of RNA: no nucleic acid, 100 nM NS3h, versus rate without added metal; for ATP hydrolysis in the absence of RNA / ATP hydrolysis in the presence of RNA: 2 mM ATP, 37 °C; for ATP hydrolysis in the presence of RNA: 0.1 mg/ml poly(U), 15 nM NS3h; for ATP hydrolyzed for each 25 bp duplex separated: MBHA conditions, 25 nM NS3h, 1.25 mM metal; for ATP hydrolyzed for each 25 bp duplex separated / rate of ATP hydrolysis: 1 mM ATP; for rate of ATP hydrolysis: in MBHA, 25 nM NS3h_1b(con1), 1.25 mM metal chloride, triplicate; for ATP hydrolyzed in the time needed to separate a single base pair: steady state unwinding versus ATP hydrolysis, only divalent cation present
# [3] = target: T1, NS3h_1b(con1) HCV helicase; assay: mantADP; assay type: binding; conditions: FRET, metal replacing Mg^2+
# [4] = target: T1, NS3h_1b(con1) HCV helicase; assay: Single-turnover MBHA; assay type: biochemical; conditions: for Afast / kfast / Aslow / kslow: 0.5 mM NTP
# Procedure, shortened: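 Enzyme (50 nM NS3h) and 10 nM 17 bp Cy5 beacon DNA substrate in 50 mM MOPS pH 6.5 with 4 mM MgCl2 were rapidly mixed 1:1 with 1.0 mM NTP plus 2 μM dT20 trap. Fluorescence gave substrate remaining, corrected against a substrate-free blank and pre-NTP signal. Product (5 nM minus remaining) was fit to a two-phase first-order equation. Three independent reactions were run.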
# HCV helicase [5] = conditions: ref Kyono et al.; cited from earlier work
# full-length NS3 = conditions: ref Wardell et al.; cited from earlier work
# HCV helicase [6] = conditions: ref Locatelli et al.; cited from earlier work
# [7] = 17 base pairs substrate, two-phase fit
structure (smiles),measurement,setting,value
[Ca+2] [Ca^2+],ability of divalent metal to support DNA unwinding,[1]; data not shown,did not support
same,ATP hydrolysis in the absence of RNA,[2],inhibited the rate of hydrolysis
CO[C@@H]1[C@H](O)[C@@H](COP(=O)(O)OP(=O)(O)OP(=O)(O)O)O[C@H]1n1cnc2c(N)ncnc21 [2′-O-methyl-ATP],"unwinding rate, % of that seen with ATP",[1],34%
Nc1ncnc2c1ncn2[C@@H]1O[C@H](COP(=O)(O)OP(=O)(O)OP(=O)(O)O)C[C@H]1O [3′-dATP],"DNA unwinding rate, times faster than ATP",[1],3 fold
"[Cl-].[Cl-].[Zn+2] [Zn^2+, ZnCl2]",formation of enzyme-metal-NTP complex,[3],formed an enzyme-metal-NTP complex
same,ability of divalent metal to support DNA unwinding,[1]; data not shown,did not support
same,ATP hydrolysis in the presence of RNA,[2],supported hydrolysis
same,ATP hydrolysis in the absence of RNA,[2],inhibited the rate of hydrolysis
"Nc1ncnc2c1ncn2[C@H]1CC[C@@H](CO[P@@](=O)(O)O[P@](=O)(O)OP(=O)(O)O)O1 [2′,3′-ddATP]","DNA unwinding rate, times faster than ATP",[1],2.7 fold
Cc1cn([C@H]2C[C@H](O)[C@@H](COP(=O)(O)OP(=O)(O)OP(=O)(O)O)O2)c(=O)[nH]c1=O [dTTP],Afast,[4]; 17 base pairs substrate,3.4 ± 0.4 nM
same,kfast,[4]; 17 base pairs substrate,9.1 ± 0.4 min⁻¹
same,Aslow,[4]; [7],0.48 ± 0.03 nM
same,kslow,[4]; [7],0.28 ± 0.06 min⁻¹
same,Afast,[4]; 30 base pairs substrate,2.6 ± 0.03 nM
same,Aslow,[4]; 30 base pairs substrate,0.66 ± 0.02 nM
same,kfast,[4]; 30 base pairs substrate,4.8 ± 0.3 min⁻¹
same,kslow,[4]; 30 base pairs substrate,0.50 ± 0.02 min⁻¹
same,"DNA unwinding rate, times faster than ATP",[1],about 3 fold
same,"Vmax, Michaelis-Menten",[1]; 0.25 mM free Mg^2+,5.3 nM/min
same,"Vmax, substrate inhibition model",[1]; 0.25 mM free Mg^2+,50 nM/min
same,Km,[1]; 0.25 mM free Mg^2+,300 µM
Nc1ncnc2c1ncn2[C@H]1C[C@H](O)[C@@H](COP(=O)(O)OP(=O)(O)OP(=O)(O)O)O1 [dATP],use of dATP compared with ATP for unwinding,HCV helicase [5],used equally well
same,unwinding relative to that observed with ATP,full-length NS3,60%
"[Cl-].[Cl-].[Mg+2] [Mg^2+, MgCl2]",ATP hydrolysis in the presence of RNA,[2],supported hydrolysis
same,ATP hydrolyzed for each 25 bp duplex separated,[2],"about 1,000 ATP"
same,rate of ATP hydrolysis,[2],629 ± 5.4 nM/min
same,ATP hydrolysis in the absence of RNA,[2],enhanced hydrolysis
same,ATP hydrolyzed in the time needed to separate a single base pair,[2],about 40 ATP
Nc1ncnc2c1ncn2[C@@H]1O[C@H](COP(=O)(O)OP(=O)(O)OP(=O)(O)O)[C@@H](O)[C@H]1F [2′-F-ATP],"unwinding rate, % of that seen with ATP",[1],145%
[Co+2] [Co^2+],ability of divalent metal to support DNA unwinding,[1]; data not shown,did not support
same,ATP hydrolysis in the presence of RNA,[2],supported hydrolysis
same,ATP hydrolysis in the absence of RNA,[2],inhibited the rate of hydrolysis
"O=c1[nH]c(=O)c2ncn([C@@H]3O[C@H](COP(=O)(O)OP(=O)(O)OP(=O)(O)O)[C@@H](O)[C@H]3O)c2[nH]1 [XTP, Xanthosine triphosphate]","unwinding rate, % of that seen with ATP",[1],7%
Nc1ncnc2c1ncn2C1OC(COP(=O)([O-])OP(=O)([O-])OP(=O)([O-])[O-])C(O)C1O.[Mn+2] (stereo not shown) [Mn(ATP)^2−],"hydrolysis by the open form, times slower than Mg(ATP)^2−",[2]; enzyme not bound to RNA,at least 100 times
Nc1ncnc2c1ncn2[C@@H]1O[C@H](COP(=O)(O)OP(=O)(O)OP(=O)(O)O)[C@@H](O)[C@H]1O [ATP],Afast,[4]; 17 base pairs substrate,3.1 ± 0.02 nM
same,kfast,[4]; 17 base pairs substrate,8.4 ± 0.1 min⁻¹
same,Aslow,[4]; [7],0.70 ± 0.04 nM
same,kslow,[4]; [7],0.28 ± 0.05 min⁻¹
same,Afast,[4]; 30 base pairs substrate,1.8 ± 0.03 nM
same,Aslow,[4]; 30 base pairs substrate,1.2 ± 0.03 nM
same,kfast,[4]; 30 base pairs substrate,3.1 ± 0.1 min⁻¹
same,kslow,[4]; 30 base pairs substrate,0.46 ± 0.03 min⁻¹
same,"Vmax, Michaelis-Menten",[1]; 0.25 mM free Mg^2+,0.79 nM/min
same,Vmax,"[1]; equation (3), ATP and GTP both present",1.6 nM/min
same,"Vmax, substrate inhibition model",[1]; 0.25 mM free Mg^2+,10 nM/min
same,Ki,"[1]; read-out: Ki (ATP), equation (3), ATP and GTP both present",0.69 mM
same,Km,[1]; 0.25 mM free Mg^2+,70 µM
same,"unwinding, times better than dATP",HCV helicase [6],100 times
[N-]=[N+]=NC1C(O)C(COP(=O)(O)OP(=O)(O)OP(=O)(O)O)OC1n1cnc2c(N)ncnc21 (stereo not shown) [2′-azido-ATP],"unwinding rate, % of that seen with ATP",[1],61%
Nc1ncnc2c1ncn2[C@@H]1O[C@H](COP(=O)(O)OP(=O)(O)OP(=O)(O)O)[C@@H](O)[C@@H]1O [2′-ara-ATP],"unwinding rate, % of that seen with ATP",[1],practically the same unwinding rates as ATP
Nc1ncnc2c1ncn2[C@@H]1O[C@H](COP(=O)([O-])OP(=O)([O-])OP(=O)(O)O)[C@@H](O)[C@H]1O.[Mg+2] [Mg(ATP)^2−],maximal steady state unwinding rate,[1]; 25 nM NS3h,0.8 nM/min
same,"Vmax for unwinding, times faster than Mg(GTP)^2−","[1]; Michaelis-Menten fit, data up to 1 mM Mg(NTP)^2−, 0.25 mM free Mg^2+",15 times
same,kcat of unwinding,"[1]; calculated from maximal steady state rate at 25 nM NS3h, assumes monomer",0.000533 s⁻¹
Nc1nc2c(ncn2[C@@H]2O[C@H](COP(=O)(O)OP(=O)(O)OP(=O)(O)O)[C@@H](O)[C@H]2O)c(=O)[nH]1 [GTP],"reaction amplitude, times less than in ATP fueled reactions",[4]; 17 base pair substrate,7 times
same,Afast,[4]; 17 base pairs substrate,0.42 ± 0.03 nM
same,kfast,[4]; 17 base pairs substrate,8.3 ± 1.9 min⁻¹
same,Afast,[4]; 30 base pairs substrate,0.58 ± 0.08 nM
same,Aslow,[4]; 30 base pairs substrate,0.11 ± 0.05 nM
same,kfast,[4]; 30 base pairs substrate,0.61 ± 0.06 min⁻¹
same,kslow,[4]; 30 base pairs substrate,0.62 ± 0.08 min⁻¹
same,"Vmax, Michaelis-Menten",[1]; 0.25 mM free Mg^2+,0.05 nM/min
same,Kii (GTP),"[1]; equation (3), GTP as non-competitive inhibitor of ATP fueled unwinding",0.65 mM
same,"Vmax, substrate inhibition model",[1]; 0.25 mM free Mg^2+,0.41 nM/min
same,Km,[1]; 0.25 mM free Mg^2+,410 µM
[Cl-].[Na+] [NaCl],IC50,"[1]; read-out: IC50, inhibition of NS3h catalyzed DNA unwinding, MBHA, data not shown",15 mM
"[Cl][Mn][Cl] [Mn^2+, MnCl2]",formation of enzyme-metal-NTP complex,[3],formed an enzyme-metal-NTP complex
same,"MBHA substrate unwound, times faster than with Mg^2+","[1]; 25 nM NS3h_1b(con1), 1 mM ATP, 1.25 mM MgCl2 or MnCl2",about 14 times
same,ability of divalent metal to support DNA unwinding,[1]; data not shown,could fuel unwinding
same,ATP hydrolysis in the presence of RNA,[2],supported hydrolysis
same,ATP hydrolyzed for each 25 bp duplex separated,[2],about 75 ATP
same,rate of ATP hydrolysis,[2],605 ± 4 nM/min
same,ATP hydrolysis in the absence of RNA,[2],inhibited the rate of hydrolysis
same,ATP hydrolyzed in the time needed to separate a single base pair,[2],3 ATP
